Assay results: ChEMBL document CHEMBL4007417, “Target Elucidation by Cocrystal Structures of NADH-Ubiquinone Oxidoreductase of Plasmodium falciparum (PfNDH2) with Small Molecule To Eliminate Drug-Resistant Malaria” (J Med Chem, 2017)
Calls of active or inactive are those of the source. No cut-off for these calls is given here.

Legend:
Plasmodium yoelii [1] = assay: Antimalarial activity against Plasmodium yoelii YM infected in BALB/c mouse assessed as mouse survival at 30 mg/kg, sc administered BID for 4 days starting at 96 hrs post infection, 8 hrs apart by Giemsa-staining based microscopic analysis; assay type: functional
Summary of the method: (§1)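 Mice inoculated with 1×106 P. yoelii parasites. Subcutaneous dosing for 4 days starting 96 h post infection, given once daily or twice daily 8 h apart. Parasitemia followed on Giemsa-stained blood smears. Survival recorded at 40 days post infection; groups of n=3. DMSO-only mice served as untreated controls.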

[2] = Inhibition of Plasmodium falciparum wild type NDH2 expressed in Escherichia coli BL21 using NADH and ubiquinone-1 as substrate by spectrophotometric analysis
Summary of the method: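 Recombinant PfNDH2 activity measured spectrophotometrically at 25 °C. Buffer: 50 mM MOPS pH 7.0, 150 mM NaCl, 1 mM EDTA, 0.01% Triton X-100. Substrates 50 µM NADH and 30 µM ubiquinone-1, with 0.5 nM enzyme and selected inhibitor concentrations.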

Plasmodium yoelii [3] = assay: Antimalarial activity against Plasmodium yoelii YM infected in BALB/c mouse assessed as mouse survival at 10 mg/kg, sc administered QD for 4 days starting at 96 hrs post infection by Giemsa-staining based microscopic analysis; assay type: functional; summary of the method: as §1
Plasmodium falciparum [4] = assay: Antimalarial activity against multi drug-resistant asexual blood stage Plasmodium falciparum Fab9 after 72 hrs by SYBR green-based fluorometric analysis; assay type: functional; conditions: Fab9, 72 h
Summary of the method: (§2)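 Mid-ring-stage cultures (~6-10 h post-invasion) at 1% parasitemia and 2% hematocrit, in triplicate. Twofold serial dilutions from a top concentration of 100 nM. Incubated 72 h at 37 °C under 5% CO2/5% O2/90% N2. Lysis buffer containing 5×SYBR Green I added, 20 min in the dark, fluorescence read at ex 485/em 538 nm. EC50 derived.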

[5] = Inhibition of Plasmodium falciparum NDH2 N92R mutant expressed in Escherichia coli DH5alpha competent cells using NADH and ubiquinone-1 as substrate by spectrophotometric analysis
Summary of the method: (§3)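 Recombinant PfNDH2 point or double mutants assayed spectrophotometrically at 25 °C. Buffer: 50 mM MOPS pH 7.0, 150 mM NaCl, 1 mM EDTA, 0.01% Triton X-100. Substrates 50 µM NADH and 30 µM ubiquinone-1, with 0.5 nM enzyme and selected inhibitor concentrations.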

Plasmodium falciparum [6] = assay: Antimalarial activity against chloroquine/quinine/sulfadoxine-pyrimethamine/amodiaquine-resistant asexual blood stage Plasmodium falciparum Dd2 assessed as reduction in parasite recrudescence at 10 times EC50 for 72 hrs measured after 28 days post invasion by Giemsa staining-based light microscopic analysis; assay type: functional
Summary of the method: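 Parasite cultures exposed for 72 h to 10× EC50 of inhibitor. Drug then removed and cultures maintained for 28 days post treatment. Recrudescence monitored by microscopy.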

Plasmodium falciparum [7] = assay: Synergistic antimalarial activity against Plasmodium falciparum in presence of chloroquine; assay type: functional
Summary of the method: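 In vitro drug interaction analyses with other antimalarials against P. falciparum. Experiments repeated three times; error bars s.e.m.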

Plasmodium yoelii [8] = assay: Antimalarial activity against Plasmodium yoelii YM infected in BALB/c mouse assessed as parasite growth inhibition at 30 mg/kg, sc administered BID for 4 days starting at 96 hrs post infection, 8 hrs apart by Giemsa-staining based microscopic analysis; assay type: functional; conditions: read-out: GI
Summary of the method: (§4)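 P. yoelii-infected mice, n=3 per group. Subcutaneous injection twice daily, 8 h apart, for 4 days starting at 96 h post infection. Growth inhibition read from blood smears at 24 h post treatment. Cure time taken as the minimum period to cure all mice in the group. DMSO controls included.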

Plasmodium falciparum [9] = assay: Antimalarial activity against chloroquine/quinine/sulfadoxine-pyrimethamine/amodiaquine-resistant asexual blood stage Plasmodium falciparum PC26 after 72 hrs by SYBR green-based fluorometric analysis; assay type: functional; conditions: PC26, 72 h; summary of the method: as §2
Plasmodium falciparum [10] = assay: Antimalarial activity against chloroquine-resistant asexual blood stage Plasmodium falciparum GB4 after 72 hrs by SYBR green-based fluorometric analysis; assay type: functional; conditions: GB4, 72 h; summary of the method: as §2
Plasmodium yoelii [11] = assay: Antimalarial activity against Plasmodium yoelii YM infected in BALB/c mouse assessed as mouse survival at 5 mg/kg, sc administered QD for 4 days starting at 2 hrs post infection by Giemsa-staining based microscopic analysis; assay type: functional
Summary of the method: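 Mice inoculated with 1×106 P. yoelii parasites, then dosed subcutaneously once daily for 4 days starting 2 h post infection. Parasitemia followed by microscopy of blood smears. Survival scored at 40 days post infection in groups of n=3 mice. DMSO-only controls.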

Plasmodium yoelii [12] = assay: Antimalarial activity against Plasmodium yoelii YM infected in BALB/c mouse assessed as time duration for parasite cure at 10 mg/kg, sc administered QD for 4 days starting at 96 hrs post infection by Giemsa-staining based microscopic analysis; assay type: functional
Summary of the method: (§5)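 P. yoelii-infected mice, n=3 per group. Subcutaneous injection once daily for 4 days starting at 96 h post infection. Parasitemia followed on blood-smear microscopy, with inhibition measured at 24 h post treatment. Cure time taken as the minimum period to cure all mice; survival recorded at 40 days. DMSO controls included.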

[13] = Inhibition of Plasmodium falciparum NDH2 D171R mutant expressed in Escherichia coli DH5alpha competent cells using NADH and ubiquinone-1 as substrate by spectrophotometric analysis; summary of the method: as §3
Plasmodium falciparum [14] = assay: Antimalarial activity against dihydroartemisinin-resistant asexual blood stage Plasmodium falciparum 803 after 72 hrs by SYBR green-based fluorometric analysis; assay type: functional; conditions: Plasmodium falciparum, 803, 72 h; summary of the method: as §2
[15] = Inhibition of Plasmodium falciparum NDH2 N92R/S497R double mutant expressed in Escherichia coli DH5alpha competent cells using NADH and ubiquinone-1 as substrate by spectrophotometric analysis; summary of the method: as §3
Plasmodium yoelii [16] = assay: Antimalarial activity against Plasmodium yoelii YM infected in BALB/c mouse assessed as time duration for parasite cure at 5 mg/kg, sc administered QD for 4 days starting at 2 hrs post infection by Giemsa-staining based microscopic analysis; assay type: functional
Summary of the method: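 P. yoelii-infected mice, n=3 per group. Subcutaneous injection once daily for 4 days starting at 2 h post infection. Growth inhibition determined at 24 h post treatment by blood-smear microscopy. Cure time taken as the minimum period to cure all mice in the group.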

Plasmodium yoelii [17] = assay: Antimalarial activity against Plasmodium yoelii YM infected in BALB/c mouse assessed as time duration for parasite cure at 30 mg/kg, sc administered BID for 4 days starting at 96 hrs post infection, 8 hrs apart by Giemsa-staining based microscopic analysis; assay type: functional; summary of the method: as §4
Plasmodium yoelii [18] = assay: Antimalarial activity against Plasmodium yoelii YM infected in BALB/c mouse assessed as mouse survival at 90 mg/kg, sc administered BID for 4 days starting at 96 hrs post infection, 8 hrs apart by Giemsa-staining based microscopic analysis; assay type: functional; summary of the method: as §1
Plasmodium falciparum [19] = assay: Antimalarial activity against chloroquine/quinine/sulfadoxine-pyrimethamine/amodiaquine-resistant asexual blood stage Plasmodium falciparum Dd2 after 72 hrs by SYBR green-based fluorometric analysis; assay type: functional; conditions: Dd2, 72 h; summary of the method: as §2
Plasmodium falciparum [20] = assay: Antimalarial activity against Plasmodium falciparum 3D7 assessed as alteration of parasite morphology at 10 times EC50 dosed at ring stage […] by Giemsa staining-based light microscopic analysis; assay type: functional, organism-based
Plasmodium yoelii [21] = assay: Antimalarial activity against Plasmodium yoelii YM infected in BALB/c mouse assessed as parasite growth inhibition at 10 mg/kg, sc administered QD for 4 days starting at 96 hrs post infection by Giemsa-staining based microscopic analysis; assay type: functional; conditions: read-out: GI; summary of the method: as §5
[22] = Inhibition of Plasmodium falciparum NDH2 S497R mutant expressed in Escherichia coli DH5alpha competent cells using NADH and ubiquinone-1 as substrate by spectrophotometric analysis; summary of the method: as §3

Cc1c(-c2ccc(Cc3ccc(OC(F)(F)F)cc3)cc2)[nH]c2cccc(F)c2c1=O
survival at 30 mg/kg (Plasmodium yoelii [1]): 100% | IC50 [2]: 3.73 nM | survival at 10 mg/kg (Plasmodium yoelii [3]): 100% | EC50 (Plasmodium falciparum [4]): 6.25 nM | IC50 [5]: 16.7 nM | Activity (Plasmodium falciparum [6]): Active | fractional inhibitory concentration index (FICI) (Plasmodium falciparum [7]): 1.52 | inhibition in vivo at 30 mg/kg (Plasmodium yoelii [8]): 100% | EC50 (Plasmodium falciparum [9]): 5.92 nM | EC50 (Plasmodium falciparum [10]): 8.16 nM | survival at 5 mg/kg (Plasmodium yoelii [11]): 100% | Time (Plasmodium yoelii [12]): 17 days | IC50 [13]: 9.74 nM | EC50 (Plasmodium falciparum [14]): 5.56 nM | IC50 [15]: 123 nM | Time (Plasmodium yoelii [16]): 28 days | Time (Plasmodium yoelii [17]): 4 days | survival at 90 mg/kg (Plasmodium yoelii [18]): 100% | EC50 (Plasmodium falciparum [19]): 3.83 nM | Activity (Plasmodium falciparum [20]): Active | inhibition in vivo at 10 mg/kg (Plasmodium yoelii [21]): 98.4% | IC50 [22]: 17.1 nM
